This passage reports cytotoxicity results from ChEMBL document CHEMBL4513216, “Probing the Open Global Health Chemical Diversity Library for Multistage-Active Starting Points for Next-Generation Antimalarials” (ACS Infect Dis, 2020).

The nature of this series: Toxicity liver stage against HepG2, at 10uM. Type of series: cell-based. Further details: test concentration 10 uM, cell line HepG2-A16-CD81EGFP. The conditions noted are these: human, HepG2-A16-CD81EGFP cells; read-out: INHIBITION
The method, boiled down: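 Uninfected HepG2-A16-CD81EGFP cells, 3 × 10^3 per well, 1536-well, plated on prespotted compound at 10 μM final, parasite-free screening media added to match infected plates; puromycin 10 μM positive, DMSO 0.5% negative; run in parallel with 48 h PbLuc assay at 37 °C, 5% CO2; viability by CellTiter-Glo luminescence, normalized to controls.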
As to `COc1cc(N2CC[C@H](O)[C@@H]2Cc2ccccc2)ncn1`, the cytotoxicity at 10 µM is -75%.
For the molecule `CC(C)N(C)Cc1cncc2c1CCN(Cc1ccoc1)C2`, the cytotoxicity at 10 µM is -109%.
Consider `NC(=O)C1CCCN(c2ncnc3c2Cc2ccccc2OC3)C1` (stereo not drawn), for which the cytotoxicity at 10 µM is -5.64%.
As for `CCS(=O)(=O)N1C[C@@H]2CN(Cc3ccco3)CCO[C@@H]2C1`, the cytotoxicity at 10 µM was -122%.
As for `NC(=O)c1c(SCCN2CCCCC2)sc2c(O)cc(=O)[nH]c12`, the cytotoxicity at 10 µM was -13.7%.
With `Cc1noc(C)c1CN1CC[C@@H]2O[C@H](COCC(C)C)CC[C@@H]21`, the cytotoxicity at 10 µM is 8.28%.
For the molecule `COC1CCN(C(=O)Nc2cc(C(F)(F)F)c[nH]c2=O)CC1`, the cytotoxicity at 10 µM stood at 4.1%.
Under `O=C(c1cnnn1-c1ccccc1)N1CCCC(c2ccn[nH]2)C1` (stereo not drawn) stands -2.75%; under `Cc1ccc(CN(C(=O)c2cccc(NC(N)=O)c2)C2CC2)o1`, 2.69%.
The figure for `O=C(Cc1cccc(F)c1)N1CCc2ncnc(N3CCCC3)c2CC1` is -4.9%.
The figure for `Fc1cccc(-c2noc3c2CN(Cc2cncn2C2CC2)CC3)c1` is -1.24%; for `O=c1[nH]c2csnc2c(=O)n1Cc1ccc(Br)cc1` it is 5.41%.
As to `Cc1nnc2n1CCN(C(=O)c1cc(Cl)c(Br)[nH]1)C2`, the cytotoxicity at 10 µM is -4.31%.
`Cc1[nH]c2ccc(CNc3cc(C(N)=O)ccn3)cc2c1C`: the cytotoxicity at 10 µM is -4.73%.
Under `CC(C)CN1CCCC1c1cc[nH]n1` (stereo not drawn) stands 9.95%; under `COCCC(=O)N1CC2(CCN(Cc3cccc(Cl)c3)CC2)C1`, 5.63%.
For `CC(C)C(c1cccnc1)N(C)C(=O)Cc1c(F)cccc1F` (stereo not drawn), the cytotoxicity at 10 µM is -0.595%.
As to `CC(=O)N1CCN(c2ccccc2CNc2ccc3[nH]ncc3c2)CC1`, the cytotoxicity at 10 µM was 9.17%.
`Cc1cnc(C(=O)N2CCCn3c(nc(CN(C)C)cc3=O)C2)cn1`: the cytotoxicity at 10 µM was -5.93%.
For the molecule `CCc1cnc(CNC(=O)NC2CC(C)(C)OC2(C)C)s1` (stereo not drawn), the cytotoxicity at 10 µM amounted to 10.3%.
`COc1cccc(CC2CCCN2CCCO)c1` (stereo not drawn): the cytotoxicity at 10 µM was -37.5%.
As for `c1ccc(-c2nnc(C3CCCN(CC4CCCCC4)C3)o2)nc1` (stereo not drawn), the cytotoxicity at 10 µM was -28.5%.
Turning to `Cc1nc(NCc2ccccc2)cc(C(C)Cn2nc(C)c(C)c2C)n1` (stereo not drawn), the cytotoxicity at 10 µM was determined as 7.03%.
`CO[C@@H]1CC[C@H]2[C@H]1OCCN2S(=O)(=O)c1cn(C)cn1`: the cytotoxicity at 10 µM was 5.32%.
The figure for `CN(C)C(=O)Cc1ccc(-c2cccc3c2CCNC3)cc1` is 2.28%.
Under `CCC(Cn1ccnc1)n1cnc2c(C)csc2c1=O` (stereo not drawn) stands -4.34%.
In the case of `CCc1nccn1C1CCCN(C(=O)c2cnc[nH]2)C1` (stereo not drawn), the cytotoxicity at 10 µM is 2.52%.
Turning to `CC(=O)NCC(=O)N1CCCC(C(=O)c2ccc(C(C)(C)C)cc2)C1` (stereo not drawn), the cytotoxicity at 10 µM worked out at 5.78%.
Under `Cc1c(Cl)c(C(=O)N2C[C@@H](C(=O)O)[C@H](c3cccnc3)C2)nn1C` stands 6.21%.
Turning to `COc1nc2c(cc1C(=O)N1CCCC1c1ccccn1)CCC2` (stereo not drawn), the cytotoxicity at 10 µM was -5.54%.
Regarding `COC(=O)N1CCC(Nc2cccc(F)c2C#N)CC1`, the cytotoxicity at 10 µM was 18.1%.
As to `CNC(=O)c1cc(C)n(-c2ccccc2)n1`, the cytotoxicity at 10 µM is -0.142%.
For `Cc1cccc(Nc2ccc(C3CCCCN3)cn2)n1` (stereo not drawn), the cytotoxicity at 10 µM was -1.93%.
For `Cc1ccccc1CC(C)NCc1c(C)nn(C)c1N1CCOCC1` (stereo not drawn), the cytotoxicity at 10 µM is -13.1%.
`NC(=O)N1CCCN(Cc2cc(F)cc(Br)c2)CC1`: the cytotoxicity at 10 µM is 9.91%.
Take `Cc1cc(C(=O)NCC(c2ccsc2)N(C)C)no1` (stereo not drawn): the cytotoxicity at 10 µM was -18.3%.
As for `COCCc1nc(-c2cnn3c(C)cc(C)nc23)no1`, the cytotoxicity at 10 µM stood at 2.49%.
Consider `COc1ncccc1CNC(=O)c1ccco1`, for which the cytotoxicity at 10 µM was -8.48%.
With `Cc1cc(N2CCCC3(CN(C)C(=O)O3)C2)c2cc3c(cc2n1)OCO3` (stereo not drawn), the cytotoxicity at 10 µM is -5.05%.
Turning to `C[C@@H]1CN(C(=O)c2cccc(F)c2)C[C@]12CCN(c1ccsc1)C2=O`, the cytotoxicity at 10 µM was -80%.
With `CN(C)C(=O)CN1CC[C@]2(CN(CC3CC3)C[C@H]2c2ccccc2)C1=O`, the cytotoxicity at 10 µM is 1.46%.
As for `CC(NC(=O)CCN1CCOC1=O)(c1ccccc1)c1ccccc1`, the cytotoxicity at 10 µM was -10%.
Take `CNc1nc(N2CCN(C3CCCCC3)C(CCO)C2)nc2c1CCC2` (stereo not drawn): the cytotoxicity at 10 µM is -6.86%.
Take `CNc1nc(C(=O)N2CCC3(CCCN(C)C3=O)C2)cs1` (stereo not drawn): the cytotoxicity at 10 µM was -8.57%.
The figure for `CCCC1CN(CCOC)C(=O)c2cccnc2O1` (stereo not drawn) is 5.42%; for `Cc1noc(C)c1CN(C)C(=O)NC1CCC(O)CC1` (stereo not drawn) it is -9.21%; for `Cc1nn(C)c(C)c1NC(=O)CN1CCN(c2nccs2)C(C)C1` (stereo not drawn) it is -5.55%.
Take `Cn1ccnc1CNCC1CCCN1c1cccnn1` (stereo not drawn): the cytotoxicity at 10 µM was -11.3%.
Take `CC1CCCN(C(=O)Cn2cc(I)cn2)C1` (stereo not drawn): the cytotoxicity at 10 µM amounted to 0.106%.
`Cc1ccc(CC(=O)N2CCCC(c3n[nH]c4nccnc34)C2)cc1` (stereo not drawn): the cytotoxicity at 10 µM was -22.2%.
With `CCOc1cccc(C(=O)N2CCC(c3n[nH]c(C4CC4)n3)CC2)c1`, the cytotoxicity at 10 µM was -16.8%.
Under `Cc1cc(C)n(CC2CCCCN2CC(=O)Nc2cccnc2)n1` (stereo not drawn) stands 6.46%; under `Fc1cc(F)cc(CN2CCC(c3cc4ncccc4cn3)CC2)c1`, -1.13%.
On to `CS(=O)(=O)N1CCN(C(=O)C2CSCCC(=O)N2)CC1` (stereo not drawn), for which the cytotoxicity at 10 µM amounted to 0.565%.
For `CCS(=O)(=O)NCCNC(=O)N(Cc1ccc(C)o1)C(C)C`, the cytotoxicity at 10 µM was found to be 1.84%.
As to `O=C(Cc1csc(N2CCNC2=O)n1)NCC1(c2ccccc2)CC1`, the cytotoxicity at 10 µM is -123%.
With `CCc1cnc(NCc2nc(COC)no2)nc1`, the cytotoxicity at 10 µM was determined as 7.36%.
With `Cc1cccc(CN2CCc3nnc(Cn4cccc4)n3CC2)n1`, the cytotoxicity at 10 µM turned out to be 1.7%.
For the molecule `O=C1NCC2(CCCN(C(=O)c3csc(-c4cccs4)n3)C2)O1` (stereo not drawn), the cytotoxicity at 10 µM was 0.55%.
The figure for `CCc1cnc(N2C[C@@H]3C[C@H](C(=O)NCC(C)C)[C@H](C2)O3)nc1` is 12%; for `COc1ccc(-n2cc3[nH]c(=O)n(Cc4cccc(F)c4)n3c2=O)cc1` it is 14.8%; for `c1ccc(OCCNC2=NCCCN2)cc1` it is -2.34%.
Turning to `Cc1ccc2c(n1)N(CCn1cccn1)CCN(S(C)(=O)=O)C2`, the cytotoxicity at 10 µM turned out to be 13.5%.
As to `O=C1COc2ccc(S(=O)(=O)N3CCOCC3)c3c2N1CCC3`, the cytotoxicity at 10 µM worked out at 7.55%.
Under `COC(=O)NCCCn1ccnc1-c1ccccc1` stands -2.27%.
Consider `Cc1nc(O)cc(C2CCN(C(=O)C(C)Cn3nc(C)nc3C)CC2)n1` (stereo not drawn), for which the cytotoxicity at 10 µM is -1.89%.
On to `CN(CC1(C)COC1)C(=O)c1cc(-c2ccn(C)n2)nc2ccccc12`, for which the cytotoxicity at 10 µM is 9.81%.
With `CN1CCN(c2ccc(F)cc2C(N)=O)CC1`, the cytotoxicity at 10 µM stood at 6.11%.
On to `O=C(O)c1c(Cl)ncn1-c1cccc2ccccc12`, for which the cytotoxicity at 10 µM was determined as 1.76%.
Consider `Cc1ccc(C)n1-c1c(C(=O)NCC(C)N(C)C)cnn1C` (stereo not drawn), for which the cytotoxicity at 10 µM amounted to 15.9%.
With `CCc1nccn1C1CCCN(C(=O)c2ccc3[nH]c(=O)[nH]c3c2)C1` (stereo not drawn), the cytotoxicity at 10 µM was -3.71%.
Take `CCc1ncc(C(=O)NCCN(C)S(C)(=O)=O)cn1`: the cytotoxicity at 10 µM was 4.03%.
In the case of `CC(Cn1ccnc1)NC(=O)N(C)Cc1ccco1` (stereo not drawn), the cytotoxicity at 10 µM is -0.687%.
In the case of `Cc1ccc(C(CNC(=O)NCc2ccccn2)N2CCOCC2)o1` (stereo not drawn), the cytotoxicity at 10 µM is -14.9%.
Take `O=C1COc2ccc(C(=O)N3CCCC(n4ccnc4)C3)cc2N1` (stereo not drawn): the cytotoxicity at 10 µM is -13.5%.
Consider `O=C(c1ccccc1-n1cccn1)N1CCC(Nc2cccnn2)CC1`, for which the cytotoxicity at 10 µM is -15.9%.
For `c1cc(-c2nc3c(c(NCCn4ccnn4)n2)CCNCC3)ccn1`, the cytotoxicity at 10 µM was -56.4%.
For `CCOC(=O)c1n[nH]cc1-c1cncn1CC(C)n1nc(C)cc1C` (stereo not drawn), the cytotoxicity at 10 µM stood at 2.25%.
Take `CNCCc1nc2cc(F)ccc2[nH]1`: the cytotoxicity at 10 µM worked out at 22%.
As to `NC(=O)c1cnc(NC2CCN(c3ccccn3)CC2)c(Cl)c1`, the cytotoxicity at 10 µM was found to be 13.8%.
With `O=C(c1ccncn1)N1CCC[C@]2(C[C@@H](OCc3ccccn3)CO2)C1`, the cytotoxicity at 10 µM is -72.9%.
With `Cc1cc(NCCc2nc(C)c[nH]2)nc(-c2ccccc2O)n1`, the cytotoxicity at 10 µM is 1.5%.
In the case of `COc1ccc(C(C)NCc2nnc(C)s2)cc1F` (stereo not drawn), the cytotoxicity at 10 µM was -19.8%.
Consider `Cc1ccc(CN2CC[C@@H](N(C)C(C)C)[C@@H]2Cc2ccccc2)o1`, for which the cytotoxicity at 10 µM is -3.52%.
Under `Cc1nccc(CNC(=O)NCC(C)Oc2ccccc2F)n1` (stereo not drawn) stands -13.2%; under `CCN(CC1=CCN(C)CC1)C(=O)CCOC`, 5.09%.
The figure for `O=C(CNC(=O)N1CCN(c2cccc(Cl)c2)CC1)Nc1ccccn1` is -0.74%; for `Cc1cccc(CNC(=O)Nc2ccn(CCCC(=O)N(C)C)n2)c1` it is 2%; for `O=C(CNc1ccc(OCC2CCOCC2)cc1)NCc1ccco1` it is 3.43%.
Consider `O=C1NCCN1CCNc1cc(-c2ccncc2)nc2ccnn12`, for which the cytotoxicity at 10 µM is -4.76%.
The figure for `Cc1nn(CCNS(=O)(=O)c2ccccc2)c(C)c1Cl` is -5.26%.
In the case of `CCc1cnccc1C(=O)NC1CCN(C(=O)OC)CC1`, the cytotoxicity at 10 µM is 9.09%.
Take `COCCNC(=O)Cn1cc(OCc2ccc(F)cc2)c(=O)cc1C`: the cytotoxicity at 10 µM is -3.04%.
In the case of `CNC(=O)Cc1nc(CNc2ccc(SC)c(F)c2)cs1`, the cytotoxicity at 10 µM was -1.99%.
With `Cn1ncc(NC(=O)c2noc3c2CCCC3)c1C(=O)N1CCCCC1`, the cytotoxicity at 10 µM is -13.4%.
Consider `CCc1cnc(N2CCC3(CCN(Cc4cccc(C)c4)C3=O)C2)nc1` (stereo not drawn), for which the cytotoxicity at 10 µM is -0.891%.
In the case of `O=C(c1ccc(F)c(Br)c1)N1CCCN2CCCC2C1` (stereo not drawn), the cytotoxicity at 10 µM was -0.746%.
`Cc1nc(C(=O)N2CCCC2c2noc(C3CC3)n2)c[nH]1` (stereo not drawn): the cytotoxicity at 10 µM was -7.06%.
